Assay [1] relates to A549. Kind of assay: Cell cycle arrest in human A549 cells assessed as accumulation at G0/G1 phase at 1.6 uM measured after 18 hrs by propidium iodide staining based flow cytometry (reference value: 58%). In kind it is functional. A general note: Flow cytometry measures light scatter and fluorescence of single cells or particles in a stream.
Assay [2] has as its system A549. The assay can be described thus: Cell cycle arrest in human A549 cells assessed as accumulation at G0/G1 phase at 0.8 uM treated 32 hrs post mimosine addition measured after 18 hrs in presence of fresh medium by propidium iodide staining based flow cytometry (reference value: 58%). In kind it is functional.
Assay [3] relates to A549. The assay can be described thus: Cell cycle arrest in human A549 cells assessed as accumulation at S phase at 0.8 uM measured after 18 hrs by propidium iodide staining based flow cytometry (reference value: 21%). The assay is classed as functional.
In assay [4] the test system is MDA-MB-468. The assay can be described thus: Cell cycle arrest in human MDA-MB-468 cells assessed as accumulation at sub-G1 phase at 22 uM measured after 18 hrs by propidium iodide staining based flow cytometry relative to control. In kind it is functional.
For assay [5], the system named is A549. Kind of assay: Cell cycle arrest in human A549 cells assessed as accumulation at S phase at 0.8 uM treated 32 hrs post mimosine addition measured after 18 hrs in presence of fresh medium by propidium iodide staining based flow cytometry (reference value: 23%). The assay is classed as functional.
For another assay, the target named is Tubulin (Sus scrofa) (UniProt P02554+P02550). The assay can be described thus: Inhibition of porcine tubulin polymerization at 5 uM incubated for 1 min by fluorescence based assay. In kind it is protein assay. The gist of the method: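 Compounds added from 10x stocks in duplicate and warmed at 37°C ≤1 min. Ice-cold tubulin pre-mix then added. Fluorescent reporter read at ex 360/em 460 nm for 60 min. Paclitaxel served as enhancer control, CaCl2 as inhibitor control.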

For assay [6], the target named is Cyclin-dependent kinase 4/cyclin D1 (Homo sapiens, UniProt P11802). Kind of assay: Inhibition of recombinant human N-terminal GST-tagged CDK4 (S4 to E303 residues)/Cyclin D1 (Q4 to I295 residues) expressed in sf9 cells using RBCTF as substrate measured after 1 hr by ADP-glo luminescence assay. In a few lines:
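ADP-Glo luminescence assay of Cdk4–cyclin D1 with RBCTF substrate, 200 ng enzyme, ATP 125 µM (2.5x working mix), Tris/MgCl2/BSA/DTT/MnCl2 buffer, 1 h at 21°C, then two 40-min reagent steps. IC50 from a four-parameter variable-slope sigmoidal fit of inhibition against concentration; mean ± SD from three independent experiments.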
(In ADP-Glo the light output rises with the ADP produced.)

In assay [7] the test system is A549. Kind of assay: Cell cycle arrest in human A549 cells assessed as accumulation at G0/G1 phase at 1.6 uM treated 32 hrs post mimosine addition measured after 18 hrs in presence of fresh medium by propidium iodide staining based flow cytometry (reference value: 58%). The assay is classed as functional.
The next assay deals with T1, Cytochrome P450 1A1 (Homo sapiens, UniProt P04798).
T1 sequence (P04798 whole entry): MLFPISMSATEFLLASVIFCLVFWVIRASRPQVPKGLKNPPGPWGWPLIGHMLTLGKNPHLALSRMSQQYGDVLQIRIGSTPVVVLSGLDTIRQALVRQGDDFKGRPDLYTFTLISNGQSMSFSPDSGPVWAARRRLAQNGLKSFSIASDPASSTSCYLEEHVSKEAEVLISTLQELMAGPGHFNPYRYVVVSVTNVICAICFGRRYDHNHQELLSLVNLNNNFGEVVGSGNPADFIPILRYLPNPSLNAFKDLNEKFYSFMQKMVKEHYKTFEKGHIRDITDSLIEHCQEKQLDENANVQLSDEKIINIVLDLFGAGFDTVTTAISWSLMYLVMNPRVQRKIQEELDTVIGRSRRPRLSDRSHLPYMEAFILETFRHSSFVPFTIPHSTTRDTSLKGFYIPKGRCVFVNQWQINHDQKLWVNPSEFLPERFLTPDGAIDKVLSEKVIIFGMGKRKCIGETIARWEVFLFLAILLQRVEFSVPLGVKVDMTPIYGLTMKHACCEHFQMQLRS
The assay can be described thus: Inhibition of recombinant human CYP1A1 expressed in baker's yeast-derived microsomes using 7-ethoxyresorufin as substrate by fluorescence assay. The assay is classed as ADME.

Assay [8] deals with T47D. The assay can be described thus: Cell cycle arrest in human T47D cells assessed as accumulation at sub-G1 phase at 0.75 uM measured after 18 hrs by propidium iodide staining based flow cytometry relative to control. In kind it is functional.
Assay [9] concerns Calu-1. The assay can be described thus: Cell cycle arrest in human Calu1 cells assessed as increase in accumulation at S phase at 0.9 uM treated 18 hrs post serum-starvation measured after 18 hrs in presence of fresh medium containing FBS by propidium iodide staining based flow cytometry relative to control. In kind it is functional.
Assay [10] deals with Calu-1. The assay can be described thus: cells. Particulars: Homo sapiens, Calu-1, 72 h.
For assay [11], the system named is A549. Kind of assay: Cell cycle arrest in human A549 cells assessed as accumulation at S phase at 1.6 uM treated 32 hrs post mimosine addition measured after 18 hrs in presence of fresh medium by propidium iodide staining based flow cytometry (reference value: 23%). The assay is classed as functional.
In assay [12] the target is Cyclin-dependent kinase 4/cyclin D1 (Homo sapiens) (UniProt P11802+P24385). The assay can be described thus: Inhibition of recombinant human N-terminal GST-tagged CDK4 (S4 to E303 residues)/Cyclin D1 (Q4 to I295 residues) expressed in sf9 cells at 10 uM using RBCTF as substrate measured after 1 hr by ADP-glo luminescence assay relative to control.
The subject of assay [13] is A549. Kind of assay: Cell cycle arrest in human A549 cells assessed as accumulation at G2/M phase at 0.8 uM treated 32 hrs post mimosine addition measured after 18 hrs in presence of fresh medium by propidium iodide staining based flow cytometry (reference value: 14%). The assay is classed as functional.
Assay [14] concerns A549. Kind of assay: Cell cycle arrest in human A549 cells assessed as ratio of G1 to S phase at 0.8 uM measured after 18 hrs by propidium iodide staining based flow cytometry (reference value: 2.7). The assay is classed as functional.
For assay [15], the system named is T47D. Kind of assay: Cell cycle arrest in human T47D cells assessed as increase in accumulation at S phase at 0.75 uM treated 18 hrs post serum-starvation measured after 18 hrs in presence of fresh medium containing FBS by propidium iodide staining based flow cytometry relative to control. The assay is classed as functional.
The subject of assay [16] is MDA-MB-468. Kind of assay: cells. Conditions: Homo sapiens, MDA-MB-468, 72 h.
Assay [17] deals with T47D. The assay can be described thus: Cell cycle arrest in human T47D cells assessed as accumulation at sub-G1 phase at 1.5 uM treated 18 hrs post serum-starvation measured after 18 hrs in presence of fresh medium containing FBS by propidium iodide staining based flow cytometry relative to control. In kind it is functional.
Assay [18] relates to A549. Kind of assay: Cell cycle arrest in human A549 cells assessed as accumulation at G2/M phase at 0.8 uM measured after 18 hrs by propidium iodide staining based flow cytometry (reference value: 18%). The assay is classed as functional.
Assay [19] deals with T47D. Kind of assay: Cell cycle arrest in human T47D cells assessed as accumulation at sub-G1 phase at 1.5 uM measured after 18 hrs by propidium iodide staining based flow cytometry relative to control. In kind it is functional.
Assay [20] addresses Cyclin-dependent kinase 1/cyclin B1 (Homo sapiens, UniProt P06493). Kind of assay: Inhibition of recombinant human N-terminal GST/His6-tagged CDK1 (M1 to M297 residues)/CyclinB1 (M1 to V433 residues) expressed in Sf9 insect cells using RBCTF as substrate measured after 1 hr by ADP-glo luminescence assay.
Assay [21] deals with T47D. The assay can be described thus: Cell cycle arrest in human T47D cells assessed as accumulation at G0/G1 phase at 1.5 uM treated 18 hrs post serum-starvation measured after 18 hrs in presence of fresh medium containing FBS by propidium iodide staining based flow cytometry (reference value: 60.3%). The assay is classed as functional.

Activity calls are given as the source filed them. No cut-off for these calls is given here.

Consider `O=C(COc1ccc(-c2nc3ccccc3c(=O)[nH]2)cc1)Nc1cccc(Cl)c1`, for which the Activity in the assay with A549 [1] amounted to 12%; with A549 [2], 36%; with A549 [3] it was 10%; in the assay with MDA-MB-468 [4], 0%; in the assay on A549 [5] it was 24%; with A549 [7] it was 12%. The Activity in the assay with T47D [8] was found to be 0%; in the assay on Calu-1 [9] it was 0.7%; in the assay with A549 [11], 18%; in the assay with A549 [13], 35%; with T47D [15], 2.13%; in the assay with T47D [17] it was 18.6%. Moreover, the Activity was 28% in the assay with A549 [18], 20% in the assay on T47D [19] and 68.1% in the assay on T47D [21]. In addition, on Tubulin (Sus scrofa), the inhibition – broadly, the change of the read-out against control, counted positive when it falls – is “Active”. The IC50 – broadly, the midpoint of a concentration-inhibition curve – in assay [6] was 470 nM; on Cytochrome P450 1A1 it was > 5000 nM; in [20], > 50000 nM. Also, the EC50 – broadly, the concentration that produces a half-maximal response – in the assay on Calu-1 [10] amounted to 900 nM; in the assay with MDA-MB-468 [16], 10800 nM. For the same compound, in [12], the inhibition is 95%. For the same compound, the Ratio in the assay on A549 [14] turned out to be 6.5.

The values above are taken from ChEMBL document CHEMBL4480390, “Cink4T, a quinazolinone-based dual inhibitor of Cdk4 and tubulin polymerization, identified via ligand-based virtual screening, for efficient anticancer therapy” (Eur J Med Chem, 2019).
